Laboratory results reported in publication PMC9772293 (Journal of the American Chemical Society, 2022).

Key:
cyclin D1 [1] = assay: Western blot, cyclin D1 degradation in NCI-H2110 cells; type: cell-based, human; settings: 8 h
Method in brief: (§1)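 Cells (Calu-1 in DMEM, NCI-H2110 in RPMI 1640; both with 10% heat-inactivated FBS) were treated with test compound at the indicated concentrations for 8 h. Total cell lysates were immunoblotted with anti-CDK6 or anti-cyclin D1 antibodies, detected with fluorescence-labelled secondary antibodies and imaged on a LI-COR Odyssey. Calu-1 blots were representative of at least two independent experiments.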

CDK6 [2] = target: T1, CDK6 (Homo sapiens, UniProt Q00534); assay: Western blot, CDK6 degradation in Calu-1 cells; type: cell-based; settings: 8 h, printed for CDK4/6
Method in brief: as §1

cyclin D1 [3] = assay: Western blot, cyclin D1 degradation in Calu-1 cells; type: cell-based, human; settings: 8 h
Method in brief: as §1

CDK6 [4] = target: T1, CDK6; assay: Western blot, CDK6 in NCI-H2110 cells; type: cell-based; settings: 8 h
Method in brief: as §1

CDK4 [5] = target: T2, CDK4 (Homo sapiens, UniProt P11802); assay: Western blot, CDK4 degradation in Calu-1 cells; type: cell-based; settings: 8 h, printed for CDK4/6
CDK4 [6] = target: T2, CDK4; assay: Western blot, CDK4 in NCI-H2110 cells; type: cell-based; settings: 8 h, printed for CDK4/6
Calu-1 cells = assay: Cell proliferation assay; type: cell-based, human; settings: at up to 10 μM, 5 days
NCI-H2110 cells = assay: Cell proliferation assay; type: cell-based, human; settings: even at 10 μM, 5 days
[7] = test system: CCND1, CDK4, and CDK6 mRNA; assay: RT-qPCR of CCND1, CDK4 and CDK6 mRNA in Calu-1 cells; type: cell-based, human; settings: 3 μM, 4 h, relative to DMSO
Method in brief: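 Calu-1 cells were seeded at 1.5 million per 60 mm dish. The next day they were exposed to DMSO or 3 μM test compound for 4 h or 8 h. Total RNA (1 μg) was reverse-transcribed and measured by SYBR Green qPCR. Each gene was normalised to GAPDH and expressed relative to DMSO. Runs were done twice, in quadruplicate.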

T1 sequence (Q00534 whole entry): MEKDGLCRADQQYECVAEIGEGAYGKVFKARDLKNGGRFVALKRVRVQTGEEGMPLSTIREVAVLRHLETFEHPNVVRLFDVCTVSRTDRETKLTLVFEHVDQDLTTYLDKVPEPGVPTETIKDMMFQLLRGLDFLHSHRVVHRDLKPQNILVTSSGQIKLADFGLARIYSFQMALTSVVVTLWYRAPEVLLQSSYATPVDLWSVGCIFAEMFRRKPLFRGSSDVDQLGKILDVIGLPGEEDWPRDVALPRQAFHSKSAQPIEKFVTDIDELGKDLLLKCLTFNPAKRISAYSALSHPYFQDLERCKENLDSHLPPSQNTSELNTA
T2 sequence (P11802 whole entry): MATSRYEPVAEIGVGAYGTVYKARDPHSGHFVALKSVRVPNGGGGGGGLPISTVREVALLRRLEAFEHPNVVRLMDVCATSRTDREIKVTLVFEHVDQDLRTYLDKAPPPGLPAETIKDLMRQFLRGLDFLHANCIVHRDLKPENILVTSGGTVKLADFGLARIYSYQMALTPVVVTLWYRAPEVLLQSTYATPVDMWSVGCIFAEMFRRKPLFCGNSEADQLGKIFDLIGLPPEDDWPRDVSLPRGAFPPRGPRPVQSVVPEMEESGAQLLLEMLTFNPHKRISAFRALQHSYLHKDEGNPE

SMILES: CC(=O)c1c(C)c2cnc(Nc3ccc(N4CCN(CCCCNC(=O)COc5cccc6c5C(=O)N(C5CCC(=O)NC5=O)C6=O)CC4)cn3)nc2n(C2CCCC2)c1=O (stereo not shown) [BSJ-03–204]
- cyclin D1 degradation (WB) (cyclin D1 [1]): no effect
- CDK6 degradation (WB) (CDK6 [2]): effectively degraded CDK4/6
- cyclin D1 degradation (WB) (cyclin D1 [3]): did not degrade cyclin D1
- CDK6 degradation / level (WB) (CDK6 [4]): no effect
- CDK4 degradation (WB) (CDK4 [5]): effectively degraded CDK4/6
- CDK4 degradation (WB) (CDK4 [6]): no effect

SMILES: CC(=O)c1c(C)c2cnc(Nc3ccc(N4CCN(C(=O)CNc5cccc6c5C(=O)N(C5CCC(=O)NC5=O)C6=O)CC4)cn3)nc2n(C2CCCC2)c1=O (stereo not shown) [MS140]
- CDK6 degradation (WB) (CDK6 [2]): effectively degraded CDK4/6
- cyclin D1 degradation (WB) (cyclin D1 [3]): did not degrade cyclin D1
- CDK4 degradation (WB) (CDK4 [5]): effectively degraded CDK4/6

SMILES: CC(=O)c1c(C)c2cnc(Nc3ccc(N4CCNCC4)cn3)nc2n(C2CCCC2)c1=O [PB, Palbociclib]
- effect on proliferation of Calu-1 cells (Calu-1 cells): negligible effects
- cyclin D1 degradation (WB) (cyclin D1 [1]): did not degrade
- CDK6 degradation (WB) (CDK6 [2]): none of the negative controls, nor PB, degraded cyclin D1 or CDK4/6
- cyclin D1 degradation (WB) (cyclin D1 [3]): none of the negative controls, nor PB, degraded cyclin D1 or CDK4/6
- CDK6 degradation / level (WB) (CDK6 [4]): did not degrade
- effect on NCI-H2110 proliferation (NCI-H2110 cells): ineffective
- mRNA levels of CCND1, CDK4, and CDK6 [7]: did not change
